Test results taken from ChEMBL document CHEMBL1142419, “Antimycobacterial activities of novel 2-(sub)-3-fluoro/nitro-5,12-dihydro-5-oxobenzothiazolo[3,2-a]quinoline-6-carboxylic acid” (Bioorg Med Chem, 2008).
Converted amounts (≈) assume the structure as drawn.

Columns and labels:
[1] = test system: Mycobacterium tuberculosis; experiment: Antimycobacterial activity against Mycobacterium tuberculosis H37Rv by agar dilution method; format: functional
Outline: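 MIC by agar dilution on Middlebrook 7H11 agar supplemented with OADC, following an NCCLS-like procedure, run in duplicate. The MDR-TB clinical isolate was resistant to isoniazid, rifampicin, ethambutol and ofloxacin.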

[2] = test system: Mycolicibacterium smegmatis; experiment: Antimycobacterial activity against Mycobacterium smegmatis MC2 by agar dilution method; format: functional
Outline: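 Agar dilution on Middlebrook 7H11 agar supplemented with OADC, following an NCCLS-like procedure; MIC determined in duplicate against M. smegmatis ATCC 14468 (MC²).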

Vero = experiment: Cytotoxicity against african green monkey Vero cells after 72 hrs by MTT assay; format: cell-based; conditions: Chlorocebus sabaeus
Outline: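 Vero mammalian cells were exposed to compounds for 72 h, with testing at 62.5 µg/ml. Viability was read as cellular conversion of MTT to formazan (non-radioactive cell proliferation kit), and IC50 was reported.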

Mus musculus [3] = experiment: Phototoxicity in Swiss albino mouse assessed as erythema incidence at 140 mg/kg, po after 4 hrs of irradiation; format: organism-based; parameters: dose 140 mg/kg, route oral; conditions: in vivo
Outline: (§1)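 Female Swiss albino mice (about 2 months, 20–25 g), fasted at least 18 h, received a single oral gavage of 140 mg/kg. Groups: six per group; lomefloxacin HCl 140 mg/kg; vehicle 0.5% aqueous sodium carboxymethylcellulose at 10 ml/kg. Mice were UV-irradiated for 4 h (about 18 J/cm²). Both ears were scored for erythema, edema and ear thickness (left/right averaged) pre-dose, at end of irradiation, and at about 24, 48, 72 and 96 h. Ear thickness change from baseline was tested by Student's t-tests.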

Mus musculus [4] = experiment: Phototoxicity in Swiss albino mouse assessed as ear thickness at 140 mg/kg, po after 4 hrs of irradiation; format: organism-based; parameters: dose 140 mg/kg, route oral; conditions: in vivo; outline: as §1
Mus musculus [5] = experiment: Phototoxicity in Swiss albino mouse assessed as ear thickness at 140 mg/kg, po after 72 hrs of irradiation; format: organism-based; parameters: dose 140 mg/kg, route oral; conditions: in vivo; outline: as §1
[6] = Inhibition of Mycobacterium smegmatis DNA gyrase supercoiling activity; parameters: species or system Mycolicibacterium smegmatis
Mus musculus [7] = experiment: Phototoxicity in Swiss albino mouse assessed as ear thickness at 140 mg/kg, po after 96 hrs of irradiation; format: organism-based; parameters: dose 140 mg/kg, route oral; conditions: in vivo; outline: as §1
Mus musculus [8] = experiment: Phototoxicity in Swiss albino mouse assessed as ear thickness at 140 mg/kg, po after 48 hrs of irradiation; format: organism-based; parameters: dose 140 mg/kg, route oral; conditions: in vivo; outline: as §1
Mus musculus [9] = experiment: Phototoxicity in Swiss albino mouse assessed as erythema incidence at 140 mg/kg, po after 24 hrs of irradiation; format: organism-based; parameters: dose 140 mg/kg, route oral; conditions: in vivo; outline: as §1
Mus musculus [10] = experiment: Phototoxicity in Swiss albino mouse assessed as erythema incidence at 140 mg/kg, po after 96 hrs of irradiation; format: organism-based; parameters: dose 140 mg/kg, route oral; conditions: in vivo; outline: as §1
Mus musculus [11] = experiment: Phototoxicity in Swiss albino mouse assessed as ear thickness at 140 mg/kg, po after 24 hrs of irradiation; format: organism-based; parameters: dose 140 mg/kg, route oral; conditions: in vivo; outline: as §1
Mus musculus [12] = experiment: (§2) Phototoxicity in Swiss albino mouse assessed as erythema incidence at 140 mg/kg, po after 48 hrs of irradiation; format: organism-based; parameters: dose 140 mg/kg, route oral; conditions: in vivo; outline: as §1
Mus musculus [13] = experiment: as §2; format: organism-based; parameters: dose 140 mg/kg, route oral; conditions: in vivo; outline: as §1; remark: listed apart in the source

SMILES | MIC [1] [µM] | MIC [2] [µM] | IC50 (Vero) [µM] | also measured
Cc1onc(-c2c(F)cccc2F)c1C(=O)N1CCN(c2cc3c(cc2F)c(=O)c(C(=O)O)c2sc4ccccc4n23)CC1 | 2.52 (≈ 1.56 µg/mL) | 40.4 (≈ 25 µg/mL) | – | –
O=C(O)c1c(=O)c2cc(F)c(N3CCN(C(=O)c4ccco4)CC3)cc2n2c1sc1ccccc12 | 6.37 (≈ 3.13 µg/mL) | 50.9 (≈ 25 µg/mL) | – | –
O=C(O)c1cn2c(n1)CN(c1cc3c(cc1F)c(=O)c(C(=O)O)c1sc4ccccc4n13)CC2 | 3.26 (≈ 1.56 µg/mL) | 52.2 (≈ 25 µg/mL) | > 131 | –
O=C(O)c1c(=O)c2cc([N+](=O)[O-])c(N3CCN(C(=O)C4COc5ccccc5O4)CC3)cc2n2c1sc1ccccc12 (configuration not stated) | 10.7 (≈ 6.25 µg/mL) | 85.2 (≈ 50 µg/mL) | – | –
COc1ccc(CC2C3=C(CCCC3)CCN2c2cc3c(cc2[N+](=O)[O-])c(=O)c(C(=O)O)c2sc4ccccc4n23)cc1 (configuration not stated) | 10.5 (≈ 6.25 µg/mL) | 83.9 (≈ 50 µg/mL) | – | –
Cc1onc(-c2c(F)cccc2F)c1C(=O)N1CCN(c2cc3c(cc2[N+](=O)[O-])c(=O)c(C(=O)O)c2sc4ccccc4n23)CC1 | 4.85 (≈ 3.13 µg/mL) | 77.5 (≈ 50 µg/mL) | – | –
COc1cc2c(cc1OC)CN(c1cc3c(cc1[N+](=O)[O-])c(=O)c(C(=O)O)c1sc4ccccc4n13)CC2 | 1.47 (≈ 0.781 µg/mL) | 47 (≈ 25 µg/mL) | 118 | –
COc1ccc(CC2C3=C(CCCC3)CCN2c2cc3c(cc2F)c(=O)c(C(=O)O)c2sc4ccccc4n23)cc1 (configuration not stated) | 5.5 (≈ 3.13 µg/mL) | 44 (≈ 25 µg/mL) | – | –
CCN(CC)C(=O)C1CCCN(c2cc3c(cc2[N+](=O)[O-])c(=O)c(C(=O)O)c2sc4ccccc4n23)C1 (configuration not stated) | 2.99 (≈ 1.56 µg/mL) | 95.7 (≈ 50 µg/mL) | 59.8 | –
O=C(O)c1cn2c(n1)CN(c1cc3c(cc1[N+](=O)[O-])c(=O)c(C(=O)O)c1sc4ccccc4n13)CC2 | 1.54 (≈ 0.778 µg/mL) | 98.2 (≈ 49.6 µg/mL) | 124 | –
O=C(O)c1c(=O)c2cc(F)c(N3CCC(O)(c4ccc(Cl)cc4)CC3)cc2n2c1sc1ccccc12 | 0.36 (≈ 0.188 µg/mL) | 2.98 (≈ 1.56 µg/mL) | 120 | Activity (Mus musculus [3]): Non-toxic; Activity (Mus musculus [4]): 0.32 mm; Activity (Mus musculus [5]): 0.32 mm; IC50 [6]: 40 µg/mL (≈ 76.5 µM); Activity (Mus musculus [7]): 0.3 mm; Activity (Mus musculus [8]): 0.29 mm; Activity (Mus musculus [9]): Non-toxic; Activity (Mus musculus [10]): Non-toxic; Activity (Mus musculus [11]): 0.31 mm; Activity (Mus musculus [12]): Non-toxic; Activity (Mus musculus [13]): Non-toxic
O=C(O)c1c(=O)c2cc([N+](=O)[O-])c(N3CCC(N4CCCCC4)CC3)cc2n2c1sc1ccccc12 | 3.08 (≈ 1.56 µg/mL) | 98.7 (≈ 50 µg/mL) | 61.7 | –
O=C(O)c1c(=O)c2cc([N+](=O)[O-])c(N3CCSCC3)cc2n2c1sc1ccccc12 | 7.09 (≈ 3.13 µg/mL) | 113 (≈ 50 µg/mL) | – | –
O=C(O)c1c(=O)c2cc([N+](=O)[O-])c(N3CCN(C(=O)c4ccco4)CC3)cc2n2c1sc1ccccc12 | 6.04 (≈ 3.13 µg/mL) | 48.2 (≈ 25 µg/mL) | – | –
COc1cc2c(cc1OC)CN(c1cc3c(cc1F)c(=O)c(C(=O)O)c1sc4ccccc4n13)CC2 | 1.55 (≈ 0.782 µg/mL) | 6.2 (≈ 3.13 µg/mL) | > 124 | –
CC1CN(c2cc3c(cc2F)c(=O)c(C(=O)O)c2sc4ccccc4n23)CC(C)O1 (configuration not stated) | 7.34 (≈ 3.13 µg/mL) | 29.3 (≈ 12.5 µg/mL) | – | –
CN1CCN(c2cc3c(cc2[N+](=O)[O-])c(=O)c(C(=O)O)c2sc4ccccc4n23)CC1c1ccccc1 (configuration not stated) | 12.2 (≈ 6.25 µg/mL) | 97.2 (≈ 50 µg/mL) | – | –
CCn1cc(C(=O)O)c(=O)c2cc(F)c(N3CCNC(C)C3)c(F)c21 (configuration not stated) [LOMEFLOXACIN] | – | – | – | Activity (Mus musculus [3]): Toxic; Activity (Mus musculus [4]): 0.4 mm; Activity (Mus musculus [5]): 0.64 mm; Activity (Mus musculus [7]): 0.6 mm; Activity (Mus musculus [8]): 0.53 mm; Activity (Mus musculus [9]): Toxic; Activity (Mus musculus [10]): Toxic; Activity (Mus musculus [11]): 0.48 mm; Activity (Mus musculus [12]): Toxic; Activity (Mus musculus [13]): Toxic
